Laboratory results published in ChEMBL document CHEMBL1828552, “Synthesis and studies of novel 2-(4-cyano-3-trifluoromethylphenyl amino)-4-(quinoline-4-yloxy)-6-(piperazinyl/piperidinyl)-s-triazines as potential antimicrobial, antimycobacterial and anticancer agents” (2011).
In brackets after ≈: the same amount, converted by molar mass.

Tested on: Escherichia coli
Assay: Antibacterial activity against 10^5 CFU/mL Escherichia coli MTCC 739 after 24 hrs by agar streak dilution method
Format: functional
Details: MTCC 739, 24 h
Outline: (§1)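 Agar streak dilution. Stock 100 µg/mL in DMSO; graded amounts were mixed into molten nutrient agar and poured at 4–5 mm depth. Plates carried serial dilutions over […]. About 10⁵ CFU/mL of each bacterium was applied, and plates were incubated at 37 ± 1 °C for 24 h. MIC was read from the dilution series.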

SMILES	MIC
N#Cc1ccc(Nc2nc(Oc3ccnc4ccccc34)nc(N3CCN(C(c4ccccc4)c4ccccc4)CC3)n2)cc1C(F)(F)F	100 µg/mL (≈ 152 µM)

Tested on: Klebsiella pneumoniae
Assay: Antibacterial activity against 10^5 CFU/mL Klebsiella pneumoniae MTCC 109 after 24 hrs by agar streak dilution method
Format: functional
Details: MTCC 109, 24 h
Outline: as §1

SMILES	MIC
N#Cc1ccc(Nc2nc(Oc3ccnc4ccccc34)nc(N3CCN(C(c4ccccc4)c4ccccc4)CC3)n2)cc1C(F)(F)F	100 µg/mL (≈ 152 µM)

Tested on: Proteus vulgaris
Assay: Antibacterial activity against 10^5 CFU/mL Proteus vulgaris MTCC 1771 after 24 hrs by disc diffusion technique
Format: functional
Details: not given
Outline: (§2)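 Disc diffusion on Mueller–Hinton agar poured 5 mm deep. The surface was swabbed with a 10⁵ CFU/mL […] suspension. Filter-paper discs 6.25 mm in diameter were soaked in compound in DMSO and placed on the agar. Plates were incubated 24 h at 37 ± 1 °C, and the inhibition zone was measured in mm. A DMSO disc served as blank.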

SMILES	inhibition zone (IZ)
N#Cc1ccc(Nc2nc(Oc3ccnc4ccccc34)nc(N3CCN(C(c4ccccc4)c4ccccc4)CC3)n2)cc1C(F)(F)F	19 mm

Tested on: Aspergillus niger
Assay: Antifungal activity against 10^5 CFU/mL Aspergillus niger MTCC 282 after 48 hrs by disc diffusion technique
Format: functional
Details: not given

SMILES	inhibition zone (IZ)
N#Cc1ccc(Nc2nc(Oc3ccnc4ccccc34)nc(N3CCN(C(c4ccccc4)c4ccccc4)CC3)n2)cc1C(F)(F)F	14 mm

Tested on: Aspergillus niger
Assay: Antifungal activity against 10^5 CFU/mL Aspergillus niger MTCC 282 after 48 hrs by agar streak dilution method
Format: functional
Details: MTCC 282, 48 h
Outline: (§3)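 Agar streak dilution for fungi. Stock 100 µg/mL in DMSO; graded amounts were mixed into molten Sabouraud dextrose agar and poured at 4–5 mm depth. Serial dilutions ran over […]. About 10⁵ CFU/mL inoculum was applied, with incubation at 37 ± 1 °C for 48 h. MIC was read from the dilution series.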

SMILES	MIC
N#Cc1ccc(Nc2nc(Oc3ccnc4ccccc34)nc(N3CCN(C(c4ccccc4)c4ccccc4)CC3)n2)cc1C(F)(F)F	100 µg/mL (≈ 152 µM)

Tested on: Bacillus cereus
Assay: Antibacterial activity against 10^5 CFU/mL Bacillus cereus MTCC 619 after 24 hrs by agar streak dilution method
Format: functional
Details: MTCC 619, 24 h
Outline: as §1

SMILES	MIC
N#Cc1ccc(Nc2nc(Oc3ccnc4ccccc34)nc(N3CCN(C(c4ccccc4)c4ccccc4)CC3)n2)cc1C(F)(F)F	25 µg/mL (≈ 38 µM)

Tested on: Pseudomonas aeruginosa
Assay: Antibacterial activity against 10^5 CFU/mL Pseudomonas aeruginosa MTCC 741 after 24 hrs by agar streak dilution method
Format: functional
Details: MTCC 741, 24 h
Outline: as §1

SMILES	MIC
N#Cc1ccc(Nc2nc(Oc3ccnc4ccccc34)nc(N3CCN(C(c4ccccc4)c4ccccc4)CC3)n2)cc1C(F)(F)F	100 µg/mL (≈ 152 µM)

Tested on: Shigella flexneri
Assay: Antibacterial activity against 10^5 CFU/mL Shigella flexneri MTCC 1457 after 24 hrs by agar streak dilution method
Format: functional
Details: MTCC 1457, 24 h
Outline: as §1

SMILES	MIC
N#Cc1ccc(Nc2nc(Oc3ccnc4ccccc34)nc(N3CCN(C(c4ccccc4)c4ccccc4)CC3)n2)cc1C(F)(F)F	100 µg/mL (≈ 152 µM)

Tested on: Bacillus cereus
Assay: Antibacterial activity against 10^5 CFU/mL Bacillus cereus MTCC 619 after 24 hrs by disc diffusion technique
Format: functional
Details: not given
Outline: as §2

SMILES	inhibition zone (IZ)
N#Cc1ccc(Nc2nc(Oc3ccnc4ccccc34)nc(N3CCN(C(c4ccccc4)c4ccccc4)CC3)n2)cc1C(F)(F)F	22 mm

Tested on: DU-145
Assay: Cytotoxicity against […] human DU145 cells after 48 hrs by SRB assay
Format: functional
Details: DU-145, 48 h
Outline: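 SRB assay in DU-145 cells grown in RPMI 1640 with 10% FBS and 2 mM L-glutamine. Cells were plated and held 24 h before addition of four 10-fold concentrations. After 48 h, cells were TCA-fixed, stained with 0.4% SRB and read at 540 nm. GI50, TGI and LC50 were derived against time-zero and control wells; each value is the mean of three experiments.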

SMILES	GI50	LC50 (concentration giving 50% net cell kill relative to time zero)	TGI
N#Cc1ccc(Nc2nc(Oc3ccnc4ccccc34)nc(N3CCN(C(c4ccccc4)c4ccccc4)CC3)n2)cc1C(F)(F)F	> 100 µM	> 100 µM	> 100 µM

Tested on: Aspergillus clavatus
Assay: Antifungal activity against 10^5 CFU/mL Aspergillus clavatus MTCC 1323 after 48 hrs by agar streak dilution method
Format: functional
Details: MTCC 1323, 48 h
Outline: as §3

SMILES	MIC
N#Cc1ccc(Nc2nc(Oc3ccnc4ccccc34)nc(N3CCN(C(c4ccccc4)c4ccccc4)CC3)n2)cc1C(F)(F)F	100 µg/mL (≈ 152 µM)

Tested on: Salmonella typhi
Assay: Antibacterial activity against 10^5 CFU/mL Salmonella typhi MTCC 733 after 24 hrs by agar streak dilution method
Format: functional, Salmonella enterica subsp. enterica serovar Typhi
Details: Salmonella enterica, MTCC 733, 24 h

SMILES	MIC
N#Cc1ccc(Nc2nc(Oc3ccnc4ccccc34)nc(N3CCN(C(c4ccccc4)c4ccccc4)CC3)n2)cc1C(F)(F)F	100 µg/mL (≈ 152 µM)

Tested on: Proteus vulgaris
Assay: Antibacterial activity against 10^5 CFU/mL Proteus vulgaris MTCC 1771 after 24 hrs by agar streak dilution method
Format: functional
Details: MTCC 1771, 24 h
Outline: as §1

SMILES	MIC
N#Cc1ccc(Nc2nc(Oc3ccnc4ccccc34)nc(N3CCN(C(c4ccccc4)c4ccccc4)CC3)n2)cc1C(F)(F)F	100 µg/mL (≈ 152 µM)

Tested on: Pseudomonas aeruginosa
Assay: Antibacterial activity against 10^5 CFU/mL Pseudomonas aeruginosa MTCC 741 after 24 hrs by disc diffusion technique
Format: functional
Details: not given
Outline: as §2

SMILES	inhibition zone (IZ)
N#Cc1ccc(Nc2nc(Oc3ccnc4ccccc34)nc(N3CCN(C(c4ccccc4)c4ccccc4)CC3)n2)cc1C(F)(F)F	19 mm

Tested on: Aspergillus fumigatus
Assay: Antifungal activity against 10^5 CFU/mL Aspergillus fumigatus MTCC 343 after 48 hrs by agar streak dilution method
Format: functional
Details: MTCC 343, 48 h
Outline: as §3

SMILES	MIC
N#Cc1ccc(Nc2nc(Oc3ccnc4ccccc34)nc(N3CCN(C(c4ccccc4)c4ccccc4)CC3)n2)cc1C(F)(F)F	100 µg/mL (≈ 152 µM)

Tested on: Salmonella typhi
Assay: Antibacterial activity against 10^5 CFU/mL Salmonella typhi MTCC 733 after 24 hrs by disc diffusion technique
Format: functional, Salmonella enterica subsp. enterica serovar Typhi
Details: not given
Outline: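 Disc diffusion. Mueller-Hinton agar autoclaved 120 °C 30 min, poured 5 mm deep. Surface swabbed with 10⁵ CFU/mL suspension […]. 6.25 mm filter-paper discs soaked in compound in DMSO; DMSO-only disc as blank. Incubated 37 ± 1 °C, 24 h for bacteria or 48 h for fungi. Ciprofloxacin and ketoconazole discs as reference drugs. Inhibition zone measured in mm.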

SMILES	inhibition zone (IZ)
N#Cc1ccc(Nc2nc(Oc3ccnc4ccccc34)nc(N3CCN(C(c4ccccc4)c4ccccc4)CC3)n2)cc1C(F)(F)F	19 mm

Tested on: Aspergillus fumigatus
Assay: Antifungal activity against 10^5 CFU/mL Aspergillus fumigatus MTCC 343 after 48 hrs by disc diffusion technique
Format: functional
Details: not given

SMILES	inhibition zone (IZ)
N#Cc1ccc(Nc2nc(Oc3ccnc4ccccc34)nc(N3CCN(C(c4ccccc4)c4ccccc4)CC3)n2)cc1C(F)(F)F	20 mm

Tested on: Aspergillus clavatus
Assay: Antifungal activity against 10^5 CFU/mL Aspergillus clavatus MTCC 1323 after 48 hrs by disc diffusion technique
Format: functional
Details: not given

SMILES	inhibition zone (IZ)
N#Cc1ccc(Nc2nc(Oc3ccnc4ccccc34)nc(N3CCN(C(c4ccccc4)c4ccccc4)CC3)n2)cc1C(F)(F)F	16 mm

Tested on: Klebsiella pneumoniae
Assay: Antibacterial activity against 10^5 CFU/mL Klebsiella pneumoniae MTCC 109 after 24 hrs by disc diffusion technique
Format: functional
Details: not given
Outline: as §2

SMILES	inhibition zone (IZ)
N#Cc1ccc(Nc2nc(Oc3ccnc4ccccc34)nc(N3CCN(C(c4ccccc4)c4ccccc4)CC3)n2)cc1C(F)(F)F	17 mm

Tested on: Escherichia coli
Assay: Antibacterial activity against 10^5 CFU/mL Escherichia coli MTCC 739 after 24 hrs by disc diffusion technique
Format: functional
Details: not given
Outline: as §2

SMILES	inhibition zone (IZ)
N#Cc1ccc(Nc2nc(Oc3ccnc4ccccc34)nc(N3CCN(C(c4ccccc4)c4ccccc4)CC3)n2)cc1C(F)(F)F	19 mm

Tested on: Staphylococcus aureus
Assay: Antibacterial activity against 10^5 CFU/mL Staphylococcus aureus MTCC 96 after 24 hrs by disc diffusion technique
Format: functional
Details: not given
Outline: as §2

SMILES	inhibition zone (IZ)
N#Cc1ccc(Nc2nc(Oc3ccnc4ccccc34)nc(N3CCN(C(c4ccccc4)c4ccccc4)CC3)n2)cc1C(F)(F)F	21 mm

Tested on: Shigella flexneri
Assay: Antibacterial activity against 10^5 CFU/mL Shigella flexneri MTCC 1457 after 24 hrs by disc diffusion technique
Format: functional
Details: not given
Outline: as §2

SMILES	inhibition zone (IZ)
N#Cc1ccc(Nc2nc(Oc3ccnc4ccccc34)nc(N3CCN(C(c4ccccc4)c4ccccc4)CC3)n2)cc1C(F)(F)F	21 mm

Tested on: Candida albicans
Assay: Antifungal activity against 10^5 CFU/mL Candida albicans MTCC 183 after 48 hrs by agar streak dilution method
Format: functional
Details: MTCC 183, 48 h
Outline: as §3

SMILES	MIC
N#Cc1ccc(Nc2nc(Oc3ccnc4ccccc34)nc(N3CCN(C(c4ccccc4)c4ccccc4)CC3)n2)cc1C(F)(F)F	100 µg/mL (≈ 152 µM)

Tested on: Candida albicans
Assay: Antifungal activity against 10^5 CFU/mL Candida albicans MTCC 183 after 48 hrs by disc diffusion technique
Format: functional
Details: not given

SMILES	inhibition zone (IZ)
N#Cc1ccc(Nc2nc(Oc3ccnc4ccccc34)nc(N3CCN(C(c4ccccc4)c4ccccc4)CC3)n2)cc1C(F)(F)F	15 mm

Tested on: Staphylococcus aureus
Assay: Antibacterial activity against 10^5 CFU/mL Staphylococcus aureus MTCC 96 after 24 hrs by agar streak dilution method
Format: functional
Details: MTCC 96, 24 h
Outline: as §1

SMILES	MIC
N#Cc1ccc(Nc2nc(Oc3ccnc4ccccc34)nc(N3CCN(C(c4ccccc4)c4ccccc4)CC3)n2)cc1C(F)(F)F	50 µg/mL (≈ 75.9 µM)
